Experimental data: paper PMC4234452 (Journal of Medicinal Chemistry, 2014)

Experiments:
human TG1 = target: T1, human TG1 (Homo sapiens, UniProt P22735); experiment: GDH-coupled transglutaminase assay, TG1; assay type: biochemical
T1 sequence (P22735 63-817): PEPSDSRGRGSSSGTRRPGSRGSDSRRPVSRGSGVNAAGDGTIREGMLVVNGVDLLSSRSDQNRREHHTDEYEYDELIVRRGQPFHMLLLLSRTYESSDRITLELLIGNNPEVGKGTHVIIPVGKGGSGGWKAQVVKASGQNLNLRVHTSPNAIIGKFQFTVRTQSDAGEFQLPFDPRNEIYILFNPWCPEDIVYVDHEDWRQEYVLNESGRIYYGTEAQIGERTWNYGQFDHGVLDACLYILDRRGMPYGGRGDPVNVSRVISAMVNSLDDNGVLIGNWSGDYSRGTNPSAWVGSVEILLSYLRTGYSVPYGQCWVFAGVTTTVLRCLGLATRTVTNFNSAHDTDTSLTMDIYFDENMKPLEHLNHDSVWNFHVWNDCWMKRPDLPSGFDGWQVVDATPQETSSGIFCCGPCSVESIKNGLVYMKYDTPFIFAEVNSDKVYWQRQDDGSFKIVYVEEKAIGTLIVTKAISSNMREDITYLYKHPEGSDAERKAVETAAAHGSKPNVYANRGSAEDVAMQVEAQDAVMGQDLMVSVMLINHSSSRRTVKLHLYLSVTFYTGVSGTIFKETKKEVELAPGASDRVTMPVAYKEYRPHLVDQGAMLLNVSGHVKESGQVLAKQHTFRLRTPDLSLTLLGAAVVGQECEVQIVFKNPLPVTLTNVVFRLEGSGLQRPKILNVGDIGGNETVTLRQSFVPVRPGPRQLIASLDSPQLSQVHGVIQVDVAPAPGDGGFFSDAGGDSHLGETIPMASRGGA

human TG2 = target: T2, human TG2 (Homo sapiens, UniProt P21980, V224G); experiment: GDH-coupled transglutaminase assay, TG2; assay type: biochemical
T2 sequence (P21980 1-687 V224G): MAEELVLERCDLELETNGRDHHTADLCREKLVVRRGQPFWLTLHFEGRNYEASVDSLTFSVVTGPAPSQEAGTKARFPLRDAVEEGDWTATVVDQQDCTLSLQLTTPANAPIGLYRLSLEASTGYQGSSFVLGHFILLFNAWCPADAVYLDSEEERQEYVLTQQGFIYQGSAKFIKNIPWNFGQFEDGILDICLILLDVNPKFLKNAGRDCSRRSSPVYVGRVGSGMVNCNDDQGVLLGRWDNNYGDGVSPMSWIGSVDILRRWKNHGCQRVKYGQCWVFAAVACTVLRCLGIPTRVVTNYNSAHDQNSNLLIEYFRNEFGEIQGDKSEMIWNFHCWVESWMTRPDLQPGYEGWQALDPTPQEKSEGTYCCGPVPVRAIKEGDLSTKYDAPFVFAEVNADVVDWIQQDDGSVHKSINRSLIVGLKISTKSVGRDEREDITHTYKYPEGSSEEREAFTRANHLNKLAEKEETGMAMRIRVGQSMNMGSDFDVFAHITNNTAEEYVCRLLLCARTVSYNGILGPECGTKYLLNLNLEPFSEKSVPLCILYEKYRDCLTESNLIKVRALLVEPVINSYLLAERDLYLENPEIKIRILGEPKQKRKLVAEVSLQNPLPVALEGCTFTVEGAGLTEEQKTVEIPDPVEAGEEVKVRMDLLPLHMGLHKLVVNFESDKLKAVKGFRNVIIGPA

[1] = target: T3, Human Transglutaminase 3 (TG3) (Homo sapiens, UniProt Q08188); experiment: GDH-coupled transglutaminase assay, TG3; assay type: biochemical; settings: irreversible inhibition model, substrate ZQS
T3 sequence (Q08188 2-467 limits assumed): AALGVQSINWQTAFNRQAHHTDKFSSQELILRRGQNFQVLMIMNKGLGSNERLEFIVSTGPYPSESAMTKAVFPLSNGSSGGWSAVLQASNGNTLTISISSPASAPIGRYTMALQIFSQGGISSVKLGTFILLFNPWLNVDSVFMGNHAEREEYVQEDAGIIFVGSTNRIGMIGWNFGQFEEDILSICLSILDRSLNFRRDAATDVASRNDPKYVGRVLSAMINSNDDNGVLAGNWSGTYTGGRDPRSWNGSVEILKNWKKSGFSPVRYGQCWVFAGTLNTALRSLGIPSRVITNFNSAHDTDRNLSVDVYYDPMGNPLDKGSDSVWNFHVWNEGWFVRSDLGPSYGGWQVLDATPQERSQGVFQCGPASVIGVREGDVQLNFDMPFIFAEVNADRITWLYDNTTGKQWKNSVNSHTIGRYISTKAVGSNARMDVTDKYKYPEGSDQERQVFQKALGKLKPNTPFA
T3 sequence (Q08188 468-693 partner limits assumed): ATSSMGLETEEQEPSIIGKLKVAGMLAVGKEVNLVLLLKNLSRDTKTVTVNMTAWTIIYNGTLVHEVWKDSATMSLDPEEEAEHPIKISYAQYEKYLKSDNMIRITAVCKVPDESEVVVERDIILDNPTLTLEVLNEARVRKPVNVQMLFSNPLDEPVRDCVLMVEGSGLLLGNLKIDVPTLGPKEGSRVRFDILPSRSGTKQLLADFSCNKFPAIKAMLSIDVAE

murine TG2 (mTG2) = target: T4, murine TG2 (mTG2) (Mus musculus, UniProt P21981); experiment: GDH-coupled transglutaminase assay, murine TG2; assay type: biochemical; settings: irreversible inhibition model, substrate ZQG
T4 sequence (P21981 1-686): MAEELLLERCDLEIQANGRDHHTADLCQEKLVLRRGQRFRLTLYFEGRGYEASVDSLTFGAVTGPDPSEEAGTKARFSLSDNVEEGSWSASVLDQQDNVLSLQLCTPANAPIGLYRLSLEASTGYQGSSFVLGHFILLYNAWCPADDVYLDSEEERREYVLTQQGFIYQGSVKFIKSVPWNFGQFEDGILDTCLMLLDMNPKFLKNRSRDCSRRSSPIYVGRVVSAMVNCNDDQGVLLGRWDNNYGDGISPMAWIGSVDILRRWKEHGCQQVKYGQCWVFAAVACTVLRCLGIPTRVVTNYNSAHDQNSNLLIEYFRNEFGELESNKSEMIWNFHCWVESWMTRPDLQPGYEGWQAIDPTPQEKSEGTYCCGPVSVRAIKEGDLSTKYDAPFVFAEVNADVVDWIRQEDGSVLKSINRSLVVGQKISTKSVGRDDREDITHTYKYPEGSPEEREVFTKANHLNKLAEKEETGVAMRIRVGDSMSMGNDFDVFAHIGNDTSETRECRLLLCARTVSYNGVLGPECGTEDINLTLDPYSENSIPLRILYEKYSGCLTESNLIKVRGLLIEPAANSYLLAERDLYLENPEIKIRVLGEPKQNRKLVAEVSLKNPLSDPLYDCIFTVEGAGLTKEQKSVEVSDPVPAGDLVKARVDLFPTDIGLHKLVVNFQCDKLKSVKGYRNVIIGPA

[2] = Plasma concentrations after pooled oral dosing to mice; assay type: in vivo; settings: 50 mg/kg
Procedure, shortened: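 Test compounds given as mixtures by oral gavage (10 μL/g) at 50 mg/kg of each constituent to cohorts of five male CD-1 mice, 6−8 weeks old, fasted about 6 h. Blood was drawn into lithium-heparin tubes from the saphenous vein at 5 and 20 min, and by cardiac puncture at 60 min after CO2 euthanasia. Each compound's plasma concentration was quantified and plotted against time.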

TG2 = settings: murine model of hypoxia-induced pulmonary hypertension ref 22; cited from earlier work
[3] = twice-daily, intraperitoneal, 50 mg/kg, several weeks ref 22; cited from earlier work

Molecule	kinh/Ki TG3 [1] [M⁻¹ s⁻¹]	kinh/Ki mTG2 (murine TG2 (mTG2)) [M⁻¹ s⁻¹]	further results
O=C(NC[C@@H]1CC(Br)=NO1)[C@@H]1CCCN1C(=O)OCc1cnc2ccccc2c1 [Compound 1, (S)-Quinolin-3-ylmethyl 2-((((S)-3-Bromo-4,5-dihydroisoxazol-5-yl)methyl)carbamoyl)pyrrolidine-1-carboxylate]	< 16.7	138	kinh/Ki TG1 (human TG1; irreversible inhibition model, substrate ZQS, listed as ERW1041E): 217 M⁻¹ s⁻¹; kinh/Ki TG2 (human TG2; irreversible inhibition model, substrate ZQG, listed as ERW1041E): 283 M⁻¹ s⁻¹; decrease in potency from ERW1069 to ERW1041E (human TG2; relative to ERW1069): 3–4 fold; peak plasma concentration after oral dosing [2]: 2 to 3 µg/mL; inhibitory half-life (TG2): about 12 h; tolerability [3]: well tolerated
O=C(NC[C@@H]1CC(Br)=NO1)[C@@H]1C[C@H](F)CN1C(=O)OCc1cnc2ccccc2c1 [Compound 4b, (2S,4S)-Quinolin-3-ylmethyl 2-((((S)-3-Bromo-4,5-dihydroisoxazol-5-yl)methyl)carbamoyl)-4-fluoropyrrolidine-1-carboxylate]	< 16.7	117	
O=C(NC[C@@H]1CC(Br)=NO1)[C@@H]1C[C@@H](O)CN1C(=O)OCc1cnc2ccccc2c1 [Compound 4e, (2S,4R)-Quinolin-3-ylmethyl 2-((((S)-3-Bromo-4,5-dihydroisoxazol-5-yl)methyl)carbamoyl)-4-hydroxypyrrolidine-1-carboxylate]	< 16.7	185	
C#CCOC(=O)N1CCC[C@H]1C(=O)NC[C@@H]1CC(Br)=NO1 [Compound 10b, (S)-Prop-2-yn-1-yl 2-((((S)-3-Bromo-4,5-dihydroisoxazol-5-yl)methyl)carbamoyl)pyrrolidine-1-carboxylate]			selectivity for TG2 over TG1 (human TG2; from kinh/Ki): 3 fold
O=C(NC[C@@H]1CC(Br)=NO1)[C@@H]1CCCN1C(=O)OCc1cnc2ccccc2n1 [Compound 10l, (S)-Quinoxalin-2-ylmethyl 2-((((S)-3-Bromo-4,5-dihydroisoxazol-5-yl)methyl)carbamoyl)pyrrolidine-1-carboxylate]			selectivity for TG1 (over TG2) (human TG1; from kinh/Ki): 10 fold
(2S,4R)-Quinolin-3-ylmethyl 4-(Benzyloxy)-2-((((S)-3-bromo-4,5-dihydroisoxazol-5-yl)methyl)carbamoyl)pyrrolidine-1-carboxylate [Compound 5c]	< 16.7	258	

Now from value to molecule, other results behind:

kinh/Ki TG3 [1] [M⁻¹ s⁻¹]	kinh/Ki mTG2 (murine TG2 (mTG2)) [M⁻¹ s⁻¹]	Molecule	further results
< 16.7	423	O=C(NC[C@@H]1CC(Br)=NO1)[C@@H]1C[C@@H](c2ccccc2)CN1C(=O)OCc1cnc2ccccc2c1 [Compound 7a, (2S,4S)-Quinolin-3-ylmethyl 2-((((S)-3-Bromo-4,5-dihydroisoxazol-5-yl)methyl)carbamoyl)-4-phenylpyrrolidine-1-carboxylate]	plasma levels, fold lower than that of 4b [2]: 3–4 fold
< 16.7	645	O=C(NC[C@@H]1CC(Br)=NO1)[C@@H]1C[C@@H](c2ccc(O)cc2)CN1C(=O)OCc1cnc2ccccc2c1 [Compound 7e, (2S,4S)-Quinolin-3-ylmethyl 2-((((S)-3-Bromo-4,5-dihydroisoxazol-5-yl)methyl)carbamoyl)-4-(4-hydroxyphenyl)pyrrolidine-1-carboxylate]	plasma levels, fold lower than that of 4b [2]: 3–4 fold
< 16.7	157	O=C(N[C@@H]1C[C@@H](C(=O)NC[C@@H]2CC(Br)=NO2)N(C(=O)OCc2cnc3ccccc3c2)C1)c1ccc(O)cc1 [Compound 9d, (2S,4R)-Quinolin-3-ylmethyl 2-((((S)-3-Bromo-4,5-dihydroisoxazol-5-yl)methyl)carbamoyl)-4-(4-hydroxybenzamido)pyrrolidine-1-carboxylate]	oral bioavailability / systemic availability (in words) [2]: much less bioavailable
< 16.7	177	O=C(N[C@@H]1C[C@@H](C(=O)NC[C@@H]2CC(Br)=NO2)N(C(=O)OCc2cnc3ccccc3c2)C1)c1cccnc1 [Compound 9e, (2S,4R)-Quinolin-3-ylmethyl 2-((((S)-3-Bromo-4,5-dihydroisoxazol-5-yl)methyl)carbamoyl)-4-(nicotinamido)pyrrolidine-1-carboxylate]	oral bioavailability / systemic availability (in words) [2]: much less bioavailable
